According to ChEMBL document CHEMBL3244004, “Potential antitumor agents. 27. Quantitative structure--antileukemic (L1210) activity relationships for the omega-[4-(9-acridinylamino)phenyl]alkanoic acids” (J Med Chem, 1978):
Calls of active or inactive are those of the source. No cut-off for these calls is given here.

Legend:
[1] = Logarithmic function of the retardation factor value of compound by reverse phase chromatography analysis; format: physicochemical
Procedure, shortened: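 Lipophilic-hydrophilic balance read by reversed-phase TLC, using a system described in an earlier report. R_m is calculated as log(1/R_f − 1). Each quoted figure is the mean of at least three determinations.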

Mus musculus = experiment: Toxicity in ip dosed C3H/DBA2F1 hybrid mouse allografted with mouse L1210 cells administered for 5 days measured up to 8 days; format: organism-based; details: in vivo
Procedure, shortened: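 C3H/DBA2 F1 hybrid mice (18.5–22.5 g) bearing ip 10^5 L1210 cells were dosed ip once daily for 5 days, starting 24 h after inoculation, at 0.2 mL per dose. Doses were spaced 0.05 log units apart. Deaths before day 8 were taken as drug toxicity, and the dose lethal to 10% of animals (LD10) was derived.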

L1210 = experiment: Antitumor activity against mouse L1210 cells allografted in C3H/DBA2F1 hybrid mouse assessed as maximum increase of host life span administered as ip for 5 days relative to control; format: functional
Procedure, shortened: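 Mice (C3H/DBA2 F1 hybrid, 18.5–22.5 g; six per dose level) were inoculated ip with 10^5 L1210 cells. Ip treatment ran once daily on days 1–5, starting 24 h after inoculation, in 0.2 mL per dose. Doses were spaced 0.09 log units apart. ILS = T/C% − 100, significant if above 25%. Significant ILS values were regressed on log dose, and ILSmax was read at the LD10.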

| Structure (SMILES) | Rm [1] | LD10 (Mus musculus) | ILSmax (L1210) | log(ILSmax) (L1210) |
| --- | --- | --- | --- | --- |
| CCCCCCS(=O)(=O)Nc1ccc(Nc2c3ccccc3nc3ccccc23)cc1.Cl | 0.75 | 120 mg/kg | 35% |  |
| CNc1ccc2c(Nc3ccc(CCCC(=O)O)cc3)c3ccccc3nc2c1.Cl | 0.67 | 400 mg/kg | 35% | 1.54 |
| Cc1cccc2c(Nc3ccc(CC(=O)O)cc3)c3ccccc3nc12 | 0.3 | 95 mg/kg | 80% | 1.9 |
| O=C(O)CCCCCCc1ccc(Nc2c3ccccc3nc3ccccc23)cc1 | 0.79 | 90 mg/kg | 74% | 1.87 |
| CS(=O)(=O)O.NC(=O)CCCCCCCc1ccc(Nc2c3ccccc3nc3ccccc23)cc1 | 0.68 | 120 mg/kg | 53% | 1.72 |
| CC(=O)Nc1ccc2c(Nc3ccc(C(=O)O)cc3)c3ccccc3nc2c1.Cl | 0.15 | > 500 mg/kg | inactive |  |
| Cl.O=S(=O)(Cc1ccc(Nc2c3ccccc3nc3ccccc23)cc1)Nc1ccccn1 | -0.04 | 370 mg/kg | 99% | 2 |
| CS(=O)(=O)O.NC(=O)CCCCc1ccc(Nc2c3ccccc3nc3ccccc23)cc1 | 0.25 | 110 mg/kg | 82% | 1.91 |
| CCCCS(=O)(=O)Nc1ccc(Nc2c3ccccc3nc3ccccc23)cc1 | 0.56 | 350 mg/kg | 66% |  |
| CC(=O)Nc1ccc2c(Nc3ccc(NS(C)(=O)=O)cc3)c3ccccc3nc2c1 | -0.12 | 19 mg/kg | 145% |  |
| CNc1ccc2c(Nc3ccc(NS(C)(=O)=O)cc3OC)c3ccccc3nc2c1.Cl | 0.17 | 1.3 mg/kg | 94% | 1.97 |
| CCCS(=O)(=O)Nc1ccc(Nc2c3ccccc3nc3cc(NC(C)=O)ccc23)cc1 | 0.3 | 33 mg/kg | 115% | 2.06 |
| CCCCCS(=O)(=O)Nc1ccc(Nc2c3ccccc3nc3cc(NC(C)=O)ccc23)cc1 | 0.59 | 40 mg/kg | 61% | 1.78 |
| CS(=O)(=O)Nc1ccc(Nc2c3ccccc3nc3ccccc23)cc1 | 0 | 66 mg/kg | 131% |  |
| O=C(O)c1ccc(Nc2c3ccccc3nc3ccccc23)cc1 | 0.27 | 72 mg/kg | 130% | 2.11 |
| NS(=O)(=O)CCc1ccc(Nc2c3ccccc3nc3ccccc23)cc1 | -0.2 | 80 mg/kg | 68% | 1.83 |
| Cl.O=C(O)CCCc1ccc(Nc2c3ccccc3nc3ccccc23)cc1 | 0.59 | 190 mg/kg | 213% | 2.33 |
| CS(=O)(=O)O.NC(=O)CCCCCc1ccc(Nc2c3ccccc3nc3ccccc23)cc1 | 0.41 | 125 mg/kg | 97% | 1.99 |
| CCCCS(=O)(=O)Nc1ccc(Nc2c3ccccc3nc3cc(NC(C)=O)ccc23)cc1 | 0.46 | 39 mg/kg | 84% | 1.92 |
| CS(=O)(=O)O.NC(=O)Cc1ccc(Nc2c3ccccc3nc3ccccc23)cc1 | -0.33 | 55 mg/kg | 64% | 1.81 |
| NS(=O)(=O)c1ccc(Nc2c3ccccc3nc3ccccc23)cc1 | -0.57 | > 500 mg/kg | inactive |  |
| CCc1cccc2c(Nc3ccc(CCC(=O)O)cc3)c3ccccc3nc12.Cl | 0.66 | 200 mg/kg | 130% | 2.11 |
| CS(=O)(=O)O.NC(=O)CCCCCCCCc1ccc(Nc2c3ccccc3nc3ccccc23)cc1 | 0.77 | 60 mg/kg | 25% | 1.4 |
| CCCCCS(=O)(=O)Nc1ccc(Nc2c3ccccc3nc3ccccc23)cc1.Cl | 0.66 | 70 mg/kg | 55% |  |

| Structure (SMILES) | Rm [1] | LD10 (Mus musculus) | ILSmax (L1210) | log(ILSmax) (L1210) |
| --- | --- | --- | --- | --- |
| CN(C)C(=O)CCCc1ccc(Nc2c3ccccc3nc3ccccc23)cc1.Cl | 0.68 | 52 mg/kg |  | <1.3 |
| CCC(=O)Nc1ccc2c(Nc3ccc(NS(C)(=O)=O)cc3)c3ccccc3nc2c1 | 0.15 | 55 mg/kg | 119% | 2.08 |
| NC(=O)CCCCCCc1ccc(Nc2c3ccccc3nc3ccccc23)cc1 | 0.58 | 110 mg/kg | 71% | 1.85 |
| NC(=O)c1ccc(Nc2c3ccccc3nc3ccccc23)cc1 | -0.25 | 182 mg/kg |  | <1.3 |
| Cl.O=C(O)CCCCCc1ccc(Nc2c3ccccc3nc3ccccc23)cc1 | 0.75 | 150 mg/kg | 200% | 2.3 |
| CCS(=O)(=O)Nc1ccc(Nc2c3ccccc3nc3ccccc23)cc1 | 0.25 | 330 mg/kg | 98% |  |
| Cl.O=C(O)CCc1ccc(Nc2c3ccccc3nc3ccccc23)cc1 | 0.44 | 125 mg/kg | 163% | 2.21 |
| Cl.O=C(O)CCCCCCCCc1ccc(Nc2c3ccccc3nc3ccccc23)cc1 | 0.85 | 100 mg/kg | 72% | 1.86 |
| Cl.NS(=O)(=O)Cc1ccc(Nc2c3ccccc3nc3ccccc23)cc1 | -0.36 | 62 mg/kg | 53% | 1.72 |
| NC(=O)CCc1ccc(Nc2c3ccccc3nc3ccccc23)cc1 | -0.17 | 75 mg/kg | 84% | 1.92 |
| O=C(O)CCCCc1ccc(Nc2c3ccccc3nc3ccccc23)cc1 | 0.64 | 125 mg/kg | 187% | 2.27 |
| O=C(O)Cc1ccc(Nc2c3ccccc3nc3ccccc23)cc1 | 0.23 | 450 mg/kg | 22% | 1.34 |
| CNc1ccc2c(Nc3ccc(NS(C)(=O)=O)cc3)c3ccccc3nc2c1.Cl | -0.01 | 7 mg/kg | 103% | 2.01 |
| Cc1cccc2c(Nc3ccc(CCC(=O)O)cc3)c3ccccc3nc12 | 0.46 | 32 mg/kg | 124% | 2.09 |
| CCCS(=O)(=O)Nc1ccc(Nc2c3ccccc3nc3ccccc23)cc1 | 0.43 | 350 mg/kg | 82% |  |
| NC(=O)CCCc1ccc(Nc2c3ccccc3nc3ccccc23)cc1 | 0.09 | 85 mg/kg | 122% | 2.09 |
| CNc1ccc2c(Nc3ccc(OCCCC(=O)O)cc3)c3ccccc3nc2c1.Cl | 0.61 | > 500 mg/kg | 30% | >1.48 |
| Cl.O=C(O)CCCCCCCCCc1ccc(Nc2c3ccccc3nc3ccccc23)cc1 | 0.86 | 75 mg/kg | 75% | 1.88 |
| CCCCCCS(=O)(=O)Nc1ccc(Nc2c3ccccc3nc3cc(NC(C)=O)ccc23)cc1 | 0.7 | 21 mg/kg | 43% | 1.63 |
| CC(=O)Nc1ccc2c(Nc3ccc(CCCCCC(=O)O)cc3)c3ccccc3nc2c1.Cl | 0.54 | > 500 mg/kg | inactive |  |
| CCc1cccc2c(Nc3ccc(CC(=O)O)cc3)c3ccccc3nc12 | 0.52 | 200 mg/kg | 200% | 2.3 |
| CC(=O)Nc1ccc2c(=Nc3ccc(CCC(=O)O)cc3)c3ccccc3[nH]c2c1.Cl | 0.27 | 145 mg/kg |  | <1.3 |
| Cl.O=C(O)CCCCCCCc1ccc(Nc2c3ccccc3nc3ccccc23)cc1 | 0.82 | 95 mg/kg | 75% | 1.88 |
| CCS(=O)(=O)Nc1ccc(Nc2c3ccccc3nc3cc(NC(C)=O)ccc23)cc1 | 0.1 | 28 mg/kg | 115% | 2.06 |
